# Measurements collected from several papers.
# Protocols differ between the studies behind these lines. pIC50: −log10 of the molar value.
# Sialidase-2: Sialidase-2 (Homo sapiens, UniProt Q9Y3R4)
# ACHE: Acetylcholinesterase (ACHE, Homo sapiens, UniProt P22303)
# FABP4: Fatty acid-binding protein, adipocyte (FABP4, Homo sapiens, UniProt P15090)
# DPP4: Dipeptidyl peptidase 4 (DPP4, Homo sapiens, UniProt P27487)
SMILES,target,observed,mode,method,pH,pIC50
CCCCCCN[C@H]1[C@H]([C@H](O)[C@H](O)CO)OC(C(=O)O)=C[C@@H]1O,Sialidase-2,enzyme activity,inhibitor,,,4.80
Cc1ccc(C=Nc2ccc(SCc3cc(=O)c(O)co3)cc2)cc1,ACHE,enzyme activity,inhibitor,Ellman,,5.19
O=C(O)C(F)(F)C(F)(F)C(F)(F)C(F)(F)C(F)(F)F,FABP4,ligand displacement,,fluorescence,pH 7.5,3.68
CC(=O)c1c(C)c2cnc(Nc3ccc(C4CCN(CCS(C)(=O)=O)CC4)cn3)nc2n(C2CCCC2)c1=O,"Cyclin-dependent kinase 9 (CDK9, Homo sapiens, UniProt P50750)",enzyme activity,inhibitor,mobility shift,,< 6.12
COc1cc(-c2nc3ccccc3s2)cc(NC(C)=O)c1OCC(=O)N[C@H](Cc1ccccc1)C(=O)O,ACHE,enzyme activity,inhibitor,Ellman,,< 3.61
CC(C)CCN[C@H]1[C@H]([C@H](O)[C@H](O)CO)OC(C(=O)O)=C[C@@H]1O,Sialidase-2,enzyme activity,inhibitor,,,4.15
CCc1ccccc1C=Nc1ccc(SCc2cc(=O)c(O)co2)cc1,ACHE,enzyme activity,inhibitor,Ellman,,5.27
O=C(O)C(F)(F)C(F)(F)C(F)(F)F,FABP4,ligand displacement,,fluorescence,pH 7.5,2.55
CC(=O)N(C)[C@H]1[C@H]([C@H](O)[C@H](O)CO)OC(C(=O)O)=C[C@@H]1O,Sialidase-2,enzyme activity,inhibitor,,,< 3.30
O=C(O)C(F)(F)C(F)(F)C(F)(F)C(F)(F)C(F)(F)C(F)(F)C(F)(F)C(F)(F)C(F)(F)C(F)(F)C(F)(F)F,"Sterol carrier protein 2 (Homo sapiens, UniProt P22307)",ligand displacement,,fluorescence,,5.63
CC(C)(C)CC(=O)N[C@H]1[C@H]([C@H](O)[C@H](O)CO)OC(C(=O)O)=C[C@@H]1O,Sialidase-2,enzyme activity,inhibitor,,,4.10
O=c1cc(CSc2ccc(N=Cc3ccccc3C(F)(F)F)cc2)occ1O,ACHE,enzyme activity,inhibitor,Ellman,,5.09
CCN[C@H]1[C@H]([C@H](O)[C@H](O)CO)OC(C(=O)O)=C[C@@H]1O,Sialidase-2,enzyme activity,inhibitor,,,< 3.30
O=c1cc(CSc2ccc(N=Cc3ccccc3Br)cc2)occ1O,ACHE,enzyme activity,inhibitor,Ellman,,5.87
O=C(O)C(F)(F)C(F)(F)C(F)(F)C(F)(F)C(F)(F)C(F)(F)C(F)(F)F,FABP4,ligand displacement,,fluorescence,pH 7.5,5.33
O=c1cc(CSc2ccc(N=Cc3ccccc3[N+](=O)[O-])cc2)occ1O,ACHE,enzyme activity,inhibitor,Ellman,,5.29
O=C(O)C(F)(F)C(F)(F)C(F)(F)C(F)(F)C(F)(F)C(F)(F)F,FABP4,ligand displacement,,fluorescence,pH 7.5,4.96
O=c1cc(CSc2ccc(N=Cc3ccc(C(F)(F)F)cc3)cc2)occ1O,ACHE,enzyme activity,inhibitor,Ellman,,4.88
CCOC(=O)c1ccc(OC(=O)CCCCCN=C(N)N)cc1,"Tryptase beta-2 (TPSB2, Homo sapiens, UniProt P20231)",enzyme activity,inhibitor,,,8.37
COC(=O)CNC(=O)COc1c(NC(C)=O)cc(-c2nc3ccccc3s2)cc1OC,ACHE,enzyme activity,inhibitor,Ellman,,< 3.54
COc1c2c(cc3c1-c1c(cc4c(c1OC)OCO4)C[C@H](C)[C@H](C)C3)OCO2,DPP4,enzyme activity,inhibitor,fluorescence,,< 4.00
CC(C)(C)c1cccc(C=Nc2ccc(SCc3cc(=O)c(O)co3)cc2)c1,ACHE,enzyme activity,inhibitor,Ellman,,5.19
CCCCCC(=O)N[C@H]1[C@H]([C@H](O)[C@H](O)CO)OC(C(=O)O)=C[C@@H]1O,Sialidase-2,enzyme activity,inhibitor,,,5.10
CC(C)(C)c1ccc(C=Nc2ccc(SCc3cc(=O)c(O)co3)cc2)cc1,ACHE,enzyme activity,inhibitor,Ellman,,4.76
COc1cc(-c2nc3ccccc3s2)cc(NC(C)=O)c1OCC(=O)NCC(=O)O,ACHE,enzyme activity,inhibitor,Ellman,,< 3.53
CN(C(=O)CC(C)(C)C)[C@H]1[C@H]([C@H](O)[C@H](O)CO)OC(C(=O)O)=C[C@@H]1O,Sialidase-2,enzyme activity,inhibitor,,,4.30
CC[C@@H](C)[C@H](NC(=O)COc1c(NC(C)=O)cc(-c2nc3ccccc3s2)cc1OC)C(=O)OC,ACHE,enzyme activity,inhibitor,Ellman,,< 3.59
O=c1cc(-c2ccc(O)c(O)c2)oc2cc(O)cc(O)c12,DPP4,enzyme activity,inhibitor,fluorescence,,4.32
CC(C)Cc1cn([C@H]2[C@H]([C@H](O)[C@H](O)CO)OC(C(=O)O)=C[C@@H]2O)nn1,Sialidase-2,enzyme activity,inhibitor,,,5.85
